From ChEMBL document CHEMBL1687824, “Overexpression of patA and patB, which encode ABC transporters, is associated with fluoroquinolone resistance in clinical isolates of Streptococcus pneumoniae” (2011) come the findings set out here.

The test system of assay [1] is Streptococcus pneumoniae. The assay can be described thus: Antibacterial activity against wild type Streptococcus pneumoniae M4 NCTC 7465 type 1 by standardized agar doubling dilution method in presence of 20 ug/ml reserpine efflux pump inhibitor. The assay is classed as functional. The method in brief:
(§1)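 MIC by agar doubling dilution following BSAC guidelines. Strains grown in brain heart infusion broth 24 h at 37°C in 5% CO2. Where an efflux pump inhibitor applies, MIC redetermined with reserpine at 20 μg/ml or sodium orthovanadate at 50 μM. Synergy taken as a fall in MIC of ≥2 dilutions with inhibitor present. Dye resistance defined relative to R6 (both dyes ≥2 dilutions higher).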

In assay [2] the test system is Streptococcus pneumoniae. As to the kind of experiment: Antibacterial activity against fluoroquinolone, dye-susceptible Streptococcus pneumoniae M295 S overexpressing patA, patB by standardized agar doubling dilution method in presence of 20 ug/ml reserpine efflux pump inhibitor. It counts as functional. The method in brief:
as §1

For assay [3], the system named is Streptococcus pneumoniae. As to the kind of experiment: Antibacterial activity against wild-type Streptococcus pneumoniae R6 by standardized agar doubling dilution method in presence of 20 ug/ml reserpine efflux pump inhibitor.
The subject of assay [4] is Streptococcus pneumoniae. As to the kind of experiment: Antibacterial activity against dye-resistant Streptococcus pneumoniae M46 DR overexpressing patA, patB by standardized agar doubling dilution method in presence of 50 uM sodium orthovanadate efflux pump inhibitor. The assay is classed as functional. In a few lines:
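MICs were determined by BSAC agar doubling dilution in the presence of sodium orthovanadate at 50 μM. Cultures were grown in BHI broth for 24 h at 37°C in 5% CO2, with R6 as control. Synergy was defined as an MIC reduction of ≥2 dilutions with the inhibitor present.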

Assay [5] concerns Streptococcus pneumoniae. As to the kind of experiment: Antibacterial activity against fluoroquinolone, dye-resistant Streptococcus pneumoniae M296 overexpressing patA, patB by standardized agar doubling dilution method in presence of 20 ug/ml reserpine efflux pump inhibitor. The assay is classed as functional. In a few lines: as §1
Assay [6] relates to Streptococcus pneumoniae. As to the kind of experiment: Antibacterial activity against wild type Streptococcus pneumoniae M3 NCTC 7466 type 2 by standardized agar doubling dilution method in presence of 20 ug/ml reserpine efflux pump inhibitor. It counts as functional. The method in brief: as §1

Each structure is given as a SMILES string.

What is called MIC is the lowest concentration found to suppress growth.

Turning to `CC[n+]1c(-c2ccccc2)c2cc(N)ccc2c2ccc(N)cc21.[Br-]` [HOMIDIUM BROMIDE], the MIC was determined as 0.3 µg/mL in the assay on Streptococcus pneumoniae [1]; 0.25 µg/mL with Streptococcus pneumoniae [2]; 0.25 µg/mL with Streptococcus pneumoniae [3]; 1 µg/mL in the assay with Streptococcus pneumoniae [4]; 0.5 µg/mL in the assay with Streptococcus pneumoniae [5]; 0.5 µg/mL in the assay on Streptococcus pneumoniae [6].
